Data from ChEMBL document CHEMBL2062473, “Laurene-type sesquiterpenes from the Red Sea red alga Laurencia obtusa as potential antitumor-antimicrobial agents” (2012).
≈ marks a conversion by molar mass, not a printed value. Calls of active or inactive are those of the source. No cut-off for these calls is given here.

What was measured:
[1] = tested on: Bacillus subtilis; experiment: Antibacterial activity against Bacillus subtilis ATCC 6633 by two fold serial dilution technique; type: functional
Summary of the method: (§1)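 Compounds first screened by disk diffusion. Those giving inhibition zones above 15 mm were then tested for bacteriostatic MIC by two-fold serial dilution.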

[2] = tested on: Candida albicans; experiment: Antifungal activity against Candida albicans after 48 hrs by microtiter broth dilution method; type: functional
Summary of the method: (§2)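 Fungi were grown 24 h at 37 C under 5% CO2 in YPD (1% yeast, 2% peptone, 2% dextrose), then diluted 1:100 in saline and 1:100 in YPD to about 1000 CFU per inoculum. Inocula were added to two-fold serial dilutions in 96-well broth, with drug-free growth and sterility controls. Plates were incubated 48 h at 37 C under 5% CO2. MIC was the lowest concentration without visible turbidity.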

[3] = tested on: Staphylococcus aureus; experiment: Antibacterial activity against Staphylococcus aureus ATCC 29213 by two fold serial dilution technique; type: functional; summary of the method: as §1
[4] = tested on: Aspergillus fumigatus; experiment: Antifungal activity against wild type Aspergillus fumigatus Af293 after 48 hrs by microtiter broth dilution method; type: functional; settings: Af293, 48 h; summary of the method: as §2
[5] = tested on: Pseudomonas aeruginosa; experiment: Antibacterial activity against Pseudomonas aeruginosa ATCC […] by two fold serial dilution technique; type: functional, organism-based; summary of the method: as §1
[6] = Cytotoxicity against mouse EAC at 25 to 100 uM after 2 hrs by trypan blue staining based hemocytometer analysis; type: functional, Ehrlich
Summary of the method: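 Ehrlich ascites cells were aspirated aseptically from a donor animal's peritoneal fluid and kept in RPMI 1640 with 10% FBS. Cells were exposed to compounds at three levels (100, 50, 25) prepared in DMSO/RPMI-1640 for 2 h at 37 C in humidified 5% CO2. Viability was scored by trypan blue exclusion on a hemocytometer; untreated control viability exceeded 95%.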

MIC [1] [µg/mL]	MIC [2] [µg/mL]	MIC [3] [µg/mL]	MIC [4] [µg/mL]	MIC [5]	SMILES	Activity [6] [%]
39 (≈ 179 µM)	120 (≈ 550 µM)	31 (≈ 142 µM)	200 (≈ 916 µM)	inactive	CC1=C(C)[C@@](C)(C2=CCC(CO)=CC2)CC1	79.9
35 (≈ 163 µM)	70 (≈ 327 µM)	27 (≈ 126 µM)	100 (≈ 467 µM)	inactive	CC1=C(C)[C@@](C)(c2ccc(C=O)cc2)CC1 [ISOLAURELDEHYDE]	83.1
46 (≈ 213 µM)	2000 (≈ 9250 µM)	52 (≈ 240 µM)	2000 (≈ 9250 µM)	inactive	CC1=C(C)[C@@](C)(c2ccc(CO)cc2)CC1	

SMILES	MIC [1] [µg/mL]	MIC [2] [µg/mL]	MIC [3] [µg/mL]	MIC [4] [µg/mL]	MIC [5]	Activity [6] [%]
CC(=O)N1CCN(c2ccc(OCC3COC(Cn4ccnc4)(c4ccc(Cl)cc4Cl)O3)cc2)CC1 (centres undefined) [KETOCONAZOLE]		40 (≈ 75.3 µM)		40 (≈ 75.3 µM)		
